Reference: ChEMBL document CHEMBL1932913, “Synthesis and antitumor evaluation of some new 1,3,4-oxadiazole-based heterocycles” (Eur J Med Chem, 2012)
Values after ≈ are worked out from the molar mass of the structure shown. Active and inactive are the calls of the source. The calls are words filed in the database; no cut-off is given here.

tested on: MCF7; assay: Cytotoxicity against human MCF7 cells after 96 hrs by MTT assay; format: functional, cell-based; details: MCF7, 96 h
Summary of the method: (§1)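 Cells from ATCC, batch cultured 10 d, seeded at 10 × 10³ cells/well in RPMI-1640 with fetal bovine serum, attached 24 h at 37 °C, 5% CO₂. Serum-free medium, then test samples at final 1000, 500, 200, 100, 50, 20, 10 (DMSO ≤1% v/v); 96 h incubation. Formazan read-out against untreated controls; 5-fluorouracil positive control; IC50 from dose–response curve.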

Compound | IC50
Nc1nn(-c2ccccc2)c(Nc2ccccc2)c1-c1nnc(NC(=O)c2ccccc2)o1 | 99.1 µg/mL (≈ 227 µM)
O=C(Nc1nnc(-c2nc3ccc4ccccc4c3oc2=O)o1)c1ccccc1 | 96.9 µg/mL (≈ 252 µM)
CC(=O)c1sc(Nc2ccccc2)c(-c2nnc(NC(=O)c3ccccc3)o2)c1N | 75.5 µg/mL (≈ 180 µM)
N#C/C(=C1\SC(=O)CN1c1ccccc1)c1nnc(NC(=O)c2ccccc2)o1 | 69.2 µg/mL (≈ 172 µM)
O=C(Nc1nnc(-c2cc3ccccc3oc2=O)o1)c1ccccc1 | 32.6 µg/mL (≈ 97.8 µM)
N#C/C(=C/c1cn(-c2ccccc2)nc1-c1ccccc1)c1nnc(NC(=O)c2ccccc2)o1 | 37.4 µg/mL (≈ 81.6 µM)
N#C/C(=C(\S)Nc1ccccc1)c1nnc(NC(=O)c2ccccc2)o1 | 77.5 µg/mL (≈ 213 µM)
Nc1n[nH]c(Nc2ccccc2)c1-c1nnc(NC(=O)c2ccccc2)o1 | 38.3 µg/mL (≈ 106 µM)
Nc1c(C(=O)c2ccccc2)sc(Nc2ccccc2)c1-c1nnc(NC(=O)c2ccccc2)o1 | 100 µg/mL (≈ 209 µM)
COc1ccc(/C=C(/C#N)c2nnc(NC(=O)c3ccccc3)o2)cc1 | 49.9 µg/mL (≈ 144 µM)
CS/C(Nc1ccccc1)=C(\C#N)c1nnc(NC(=O)c2ccccc2)o1 | 107 µg/mL (≈ 284 µM)
N#C/C(c1nnc(NC(=O)c2ccccc2)o1)=c1\sc(=O)/c(=C/c2cn(-c3ccccc3)nc2-c2ccccc2)n1-c1ccccc1 | 411 µg/mL (≈ 648 µM)
Cc1c(/C=c2/c(=O)s/c(=C(\C#N)c3nnc(NC(=O)c4ccccc4)o3)n2-c2ccccc2)c(=O)n(-c2ccccc2)n1C | 167 µg/mL (≈ 277 µM)
O=C(Nc1nnc(-c2nc3c(ccc4ccccc43)oc2=O)o1)c1ccccc1 | 222 µg/mL (≈ 577 µM)
CC1=CS/C(=C(\C#N)c2nnc(NC(=O)c3ccccc3)o2)N1c1ccccc1 | 25.8 µg/mL (≈ 64.3 µM)
NC1=Nn2c(nnc2NC(=O)c2ccccc2)C1 | 66.8 µg/mL (≈ 276 µM)
N#CCc1nnc(NC(=O)c2ccccc2)o1 | 39.2 µg/mL (≈ 172 µM)

tested on: Nucleic Acid; assay: Protection against bleomycin-iron complex-induced DNA damage using EDTA after 1 hr by thiobarbituric acid method; format: nucleic-acid assay; details: not given
Summary of the method: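 Bleomycin DNA-damage assay, 1.0 ml final: DNA 0.2 mg/ml, bleomycin 0.05 mg/ml, FeCl₃ 0.025 mM, MgCl₂ 5 mM, KH₂PO₄–KOH pH 7.0 30 mM, sample 0.1 mg/ml in MeOH (ascorbic acid 0.24 mM reference). 37 °C for 1 h; stopped with EDTA; TBA plus HCl, 80 °C 15 min; absorbance read. Three experiments, mean ± S.E.M.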

Compound | Activity
CC1=CS/C(=C(\C#N)c2nnc(NC(=O)c3ccccc3)o2)N1c1ccccc1 | Active
N#CCc1nnc(NC(=O)c2ccccc2)o1 | Active

tested on: WI-38; assay: Cytotoxicity against human WI38 cells after 96 hrs by MTT assay; format: cell-based; details: WI-38, 96 h; summary of the method: as §1

Compound | IC50
Nc1nn(-c2ccccc2)c(Nc2ccccc2)c1-c1nnc(NC(=O)c2ccccc2)o1 | 90.5 µg/mL (≈ 207 µM)
O=C(Nc1nnc(-c2nc3ccc4ccccc4c3oc2=O)o1)c1ccccc1 | 90.9 µg/mL (≈ 237 µM)
CC(=O)c1sc(Nc2ccccc2)c(-c2nnc(NC(=O)c3ccccc3)o2)c1N | 84.6 µg/mL (≈ 202 µM)
N#C/C(=C1\SC(=O)CN1c1ccccc1)c1nnc(NC(=O)c2ccccc2)o1 | 52.4 µg/mL (≈ 130 µM)
O=C(Nc1nnc(-c2cc3ccccc3oc2=O)o1)c1ccccc1 | 35.8 µg/mL (≈ 107 µM)
N#C/C(=C/c1cn(-c2ccccc2)nc1-c1ccccc1)c1nnc(NC(=O)c2ccccc2)o1 | 24.1 µg/mL (≈ 52.6 µM)
N#C/C(=C(\S)Nc1ccccc1)c1nnc(NC(=O)c2ccccc2)o1 | 84.6 µg/mL (≈ 233 µM)
Nc1n[nH]c(Nc2ccccc2)c1-c1nnc(NC(=O)c2ccccc2)o1 | 38.4 µg/mL (≈ 106 µM)
Nc1c(C(=O)c2ccccc2)sc(Nc2ccccc2)c1-c1nnc(NC(=O)c2ccccc2)o1 | 89.6 µg/mL (≈ 186 µM)
COc1ccc(/C=C(/C#N)c2nnc(NC(=O)c3ccccc3)o2)cc1 | 71.2 µg/mL (≈ 206 µM)
CS/C(Nc1ccccc1)=C(\C#N)c1nnc(NC(=O)c2ccccc2)o1 | 98.7 µg/mL (≈ 262 µM)
O=c1[nH]cc(F)c(=O)[nH]1 [FLUOROURACIL] | 3.2 µg/mL (≈ 24.6 µM)
N#C/C(c1nnc(NC(=O)c2ccccc2)o1)=c1\sc(=O)/c(=C/c2cn(-c3ccccc3)nc2-c2ccccc2)n1-c1ccccc1 | 340 µg/mL (≈ 537 µM)
Cc1c(/C=c2/c(=O)s/c(=C(\C#N)c3nnc(NC(=O)c4ccccc4)o3)n2-c2ccccc2)c(=O)n(-c2ccccc2)n1C | 175 µg/mL (≈ 291 µM)
O=C(Nc1nnc(-c2nc3c(ccc4ccccc43)oc2=O)o1)c1ccccc1 | 181 µg/mL (≈ 470 µM)
CC1=CS/C(=C(\C#N)c2nnc(NC(=O)c3ccccc3)o2)N1c1ccccc1 | 17.3 µg/mL (≈ 43.1 µM)
NC1=Nn2c(nnc2NC(=O)c2ccccc2)C1 | 65 µg/mL (≈ 268 µM)
N#CCc1nnc(NC(=O)c2ccccc2)o1 | 24.4 µg/mL (≈ 107 µM)

tested on: Vero; assay: Cytotoxicity against african green monkey Vero cells after 96 hrs by MTT assay; format: cell-based; details: Chlorocebus sabaeus; summary of the method: as §1

Compound | IC50
Nc1nn(-c2ccccc2)c(Nc2ccccc2)c1-c1nnc(NC(=O)c2ccccc2)o1 | 98.8 µg/mL (≈ 226 µM)
O=C(Nc1nnc(-c2nc3ccc4ccccc4c3oc2=O)o1)c1ccccc1 | 95.4 µg/mL (≈ 248 µM)
CC(=O)c1sc(Nc2ccccc2)c(-c2nnc(NC(=O)c3ccccc3)o2)c1N | 76.4 µg/mL (≈ 182 µM)
N#C/C(=C1\SC(=O)CN1c1ccccc1)c1nnc(NC(=O)c2ccccc2)o1 | 50.3 µg/mL (≈ 125 µM)
O=C(Nc1nnc(-c2cc3ccccc3oc2=O)o1)c1ccccc1 | 34.5 µg/mL (≈ 104 µM)
N#C/C(=C/c1cn(-c2ccccc2)nc1-c1ccccc1)c1nnc(NC(=O)c2ccccc2)o1 | 39.6 µg/mL (≈ 86.4 µM)
N#C/C(=C(\S)Nc1ccccc1)c1nnc(NC(=O)c2ccccc2)o1 | 82.4 µg/mL (≈ 227 µM)
Nc1n[nH]c(Nc2ccccc2)c1-c1nnc(NC(=O)c2ccccc2)o1 | 36.3 µg/mL (≈ 100 µM)
Nc1c(C(=O)c2ccccc2)sc(Nc2ccccc2)c1-c1nnc(NC(=O)c2ccccc2)o1 | 101 µg/mL (≈ 209 µM)
COc1ccc(/C=C(/C#N)c2nnc(NC(=O)c3ccccc3)o2)cc1 | 95.6 µg/mL (≈ 276 µM)
CS/C(Nc1ccccc1)=C(\C#N)c1nnc(NC(=O)c2ccccc2)o1 | 132 µg/mL (≈ 351 µM)
N#C/C(c1nnc(NC(=O)c2ccccc2)o1)=c1\sc(=O)/c(=C/c2cn(-c3ccccc3)nc2-c2ccccc2)n1-c1ccccc1 | 257 µg/mL (≈ 405 µM)
Cc1c(/C=c2/c(=O)s/c(=C(\C#N)c3nnc(NC(=O)c4ccccc4)o3)n2-c2ccccc2)c(=O)n(-c2ccccc2)n1C | 170 µg/mL (≈ 282 µM)
O=C(Nc1nnc(-c2nc3c(ccc4ccccc43)oc2=O)o1)c1ccccc1 | 189 µg/mL (≈ 492 µM)
CC1=CS/C(=C(\C#N)c2nnc(NC(=O)c3ccccc3)o2)N1c1ccccc1 | 15.8 µg/mL (≈ 39.4 µM)
NC1=Nn2c(nnc2NC(=O)c2ccccc2)C1 | 69.8 µg/mL (≈ 288 µM)
N#CCc1nnc(NC(=O)c2ccccc2)o1 | 30.3 µg/mL (≈ 133 µM)

tested on: HepG2; assay: Cytotoxicity against human HepG2 cells after 96 hrs by MTT assay; format: functional, cell-based; details: HepG2, 96 h; summary of the method: as §1

Compound | IC50
Nc1nn(-c2ccccc2)c(Nc2ccccc2)c1-c1nnc(NC(=O)c2ccccc2)o1 | 98.7 µg/mL (≈ 226 µM)
O=C(Nc1nnc(-c2nc3ccc4ccccc4c3oc2=O)o1)c1ccccc1 | 111 µg/mL (≈ 290 µM)
CC(=O)c1sc(Nc2ccccc2)c(-c2nnc(NC(=O)c3ccccc3)o2)c1N | 70.2 µg/mL (≈ 167 µM)
N#C/C(=C1\SC(=O)CN1c1ccccc1)c1nnc(NC(=O)c2ccccc2)o1 | 51.2 µg/mL (≈ 127 µM)
O=C(Nc1nnc(-c2cc3ccccc3oc2=O)o1)c1ccccc1 | 35.6 µg/mL (≈ 107 µM)
N#C/C(=C/c1cn(-c2ccccc2)nc1-c1ccccc1)c1nnc(NC(=O)c2ccccc2)o1 | 38.1 µg/mL (≈ 83.1 µM)
N#C/C(=C(\S)Nc1ccccc1)c1nnc(NC(=O)c2ccccc2)o1 | 100 µg/mL (≈ 276 µM)
Nc1n[nH]c(Nc2ccccc2)c1-c1nnc(NC(=O)c2ccccc2)o1 | 33.7 µg/mL (≈ 93.3 µM)
Nc1c(C(=O)c2ccccc2)sc(Nc2ccccc2)c1-c1nnc(NC(=O)c2ccccc2)o1 | 90.7 µg/mL (≈ 188 µM)
COc1ccc(/C=C(/C#N)c2nnc(NC(=O)c3ccccc3)o2)cc1 | 69.5 µg/mL (≈ 201 µM)
CS/C(Nc1ccccc1)=C(\C#N)c1nnc(NC(=O)c2ccccc2)o1 | 125 µg/mL (≈ 332 µM)
N#C/C(c1nnc(NC(=O)c2ccccc2)o1)=c1\sc(=O)/c(=C/c2cn(-c3ccccc3)nc2-c2ccccc2)n1-c1ccccc1 | 250 µg/mL (≈ 395 µM)
Cc1c(/C=c2/c(=O)s/c(=C(\C#N)c3nnc(NC(=O)c4ccccc4)o3)n2-c2ccccc2)c(=O)n(-c2ccccc2)n1C | 146 µg/mL (≈ 242 µM)
O=C(Nc1nnc(-c2nc3c(ccc4ccccc43)oc2=O)o1)c1ccccc1 | 190 µg/mL (≈ 494 µM)
CC1=CS/C(=C(\C#N)c2nnc(NC(=O)c3ccccc3)o2)N1c1ccccc1 | 12.4 µg/mL (≈ 30.9 µM)
NC1=Nn2c(nnc2NC(=O)c2ccccc2)C1 | 65.6 µg/mL (≈ 271 µM)
N#CCc1nnc(NC(=O)c2ccccc2)o1 | 21.2 µg/mL (≈ 92.9 µM)
